Measured values published in ChEMBL document CHEMBL3098067, “Novel di-tertiary-butyl phenylhydrazones as dual cyclooxygenase-2/5-lipoxygenase inhibitors: synthesis, COX/LOX inhibition, molecular modeling, and insights into their cytotoxicities” (Bioorg Med Chem Lett, 2014).
Values belong to the compound of their own block, whether it stands above or below them. Activity calls are given as the source filed them. The calls are words filed in the database; no cut-off is given here.

Legend:
HCA-7 [1] = assay: Inhibition of hyaluronan-induced CD44v6 in human HCA-7 cells transfected with Has2cDNA assessed as downregulation of 5-LOX protein expression at 5 uM after 24 hrs by Western blotting analysis; format: cell-based
Summary of the method: (§1)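 HCA7 cells were transiently transfected with Has2 cDNA, grown 72 h, then treated for 24 h. Western blots were probed for CD44v6, COX-1, COX-2 and 5-LOX, with longer exposures used to show COX-2 and 5-LOX. The same blot was reprobed for β-tubulin as a loading control.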

HCA-7 [2] = assay: Inhibition of hyaluronan-induced CD44v6 in human HCA-7 cells transfected with Has2cDNA assessed as downregulation of COX-2 protein expression at 5 uM after 24 hrs by Western blotting analysis; format: cell-based; summary of the method: as §1
HCA-7 [3] = assay: Inhibition of hyaluronan-induced CD44v6 in human HCA-7 cells transfected with Has2cDNA assessed as downregulation of COX-1 protein expression at 5 uM after 24 hrs by Western blotting analysis; format: cell-based; summary of the method: as §1
[4] = Cytotoxicity against COX-2 positive mouse APC10.1 cells transfected with CD44v6shRNA overexpressing HAS-2 assessed as growth inhibition after 48 hrs by MTT assay; format: functional, cell-based
[5] = Cytotoxicity against COX-2 positive human HCA-7 cells transfected with CD44v6shRNA assessed as growth inhibition after 48 hrs by MTT assay; format: functional, cell-based; conditions: HCA-7, 48 h
HT-29 [6] = assay: Cytotoxicity against COX-2 positive human HT-29 cells transfected with CD44v6shRNA assessed as growth inhibition after 48 hrs by MTT assay; format: functional, cell-based; conditions: HT-29, 48 h
SW480 = assay: Cytotoxicity against COX-2 negative human SW480 cells assessed as growth inhibition by CellTiter-96 AQueous assay; format: functional, cell-based
[7] = Cytotoxicity against COX-2 positive human HCA-7 cells assessed as growth inhibition by CellTiter-96 AQueous assay; format: functional, cell-based
[8] = Cytotoxicity against COX-2 positive mouse APC10.1 cells overexpressing HAS-2 assessed as growth inhibition by CellTiter-96 AQueous assay; format: functional, cell-based
HT-29 [9] = assay: Cytotoxicity against COX-2 positive human HT-29 cells assessed as growth inhibition by CellTiter-96 AQueous assay; format: functional, cell-based
[10] = Ratio of IC50 for COX-2 positive mouse APC10.1 cells overexpressing HAS-2 to IC50 for COX-2 positive mouse APC10.1 cells transfected with CD44v6shRNA overexpressing HAS-2; format: functional
[11] = Ratio of IC50 for COX-2 positive human HCA-7 cells to IC50 for COX-2 positive human HCA-7 cells transfected with CD44v6shRNA; format: functional
HT-29 [12] = assay: Ratio of IC50 for COX-2 positive human HT-29 cells to IC50 for COX-2 positive human HT-29 cells transfected with CD44v6shRNA; format: functional
[13] = Downregulation of hyaluronan-induced CD44v6 protein expression in human HCA-7 cells transfected with Has2cDNA at 5 uM after 24 hrs by Western blotting analysis; format: functional, cell-based; summary of the method: as §1
[14] = biological target: T1, Polyunsaturated fatty acid 5-lipoxygenase (Homo sapiens, UniProt P09917); assay: Inhibition of 5-LOX (unknown origin) by ELISA
T1 sequence (P09917 whole entry): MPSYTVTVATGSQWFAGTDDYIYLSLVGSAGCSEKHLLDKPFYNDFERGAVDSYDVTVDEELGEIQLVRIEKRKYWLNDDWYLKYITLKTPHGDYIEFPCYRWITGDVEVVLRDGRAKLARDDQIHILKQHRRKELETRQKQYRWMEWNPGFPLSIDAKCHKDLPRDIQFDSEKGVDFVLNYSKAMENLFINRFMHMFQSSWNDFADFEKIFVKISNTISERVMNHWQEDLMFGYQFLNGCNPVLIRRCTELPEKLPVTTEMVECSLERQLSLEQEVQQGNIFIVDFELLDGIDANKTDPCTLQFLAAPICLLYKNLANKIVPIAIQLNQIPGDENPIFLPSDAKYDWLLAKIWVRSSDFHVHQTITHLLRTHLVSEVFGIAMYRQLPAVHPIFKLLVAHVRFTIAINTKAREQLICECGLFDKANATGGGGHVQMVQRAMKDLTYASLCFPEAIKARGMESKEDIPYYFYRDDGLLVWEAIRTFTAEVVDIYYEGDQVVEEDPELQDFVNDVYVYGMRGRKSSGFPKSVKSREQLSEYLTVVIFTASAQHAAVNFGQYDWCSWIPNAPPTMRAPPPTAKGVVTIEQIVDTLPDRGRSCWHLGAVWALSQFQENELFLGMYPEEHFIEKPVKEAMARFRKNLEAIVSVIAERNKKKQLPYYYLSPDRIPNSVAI
Summary of the method: (§2)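 Assays used enzyme immobilized in ELISA plates, with activity read by ELISA. IC50 values are given in µM.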

[15] = biological target: T2, Prostaglandin G/H synthase 2 (Homo sapiens, UniProt P35354); assay: Inhibition of COX-2 (unknown origin) by ELISA
T2 sequence (P35354 whole entry): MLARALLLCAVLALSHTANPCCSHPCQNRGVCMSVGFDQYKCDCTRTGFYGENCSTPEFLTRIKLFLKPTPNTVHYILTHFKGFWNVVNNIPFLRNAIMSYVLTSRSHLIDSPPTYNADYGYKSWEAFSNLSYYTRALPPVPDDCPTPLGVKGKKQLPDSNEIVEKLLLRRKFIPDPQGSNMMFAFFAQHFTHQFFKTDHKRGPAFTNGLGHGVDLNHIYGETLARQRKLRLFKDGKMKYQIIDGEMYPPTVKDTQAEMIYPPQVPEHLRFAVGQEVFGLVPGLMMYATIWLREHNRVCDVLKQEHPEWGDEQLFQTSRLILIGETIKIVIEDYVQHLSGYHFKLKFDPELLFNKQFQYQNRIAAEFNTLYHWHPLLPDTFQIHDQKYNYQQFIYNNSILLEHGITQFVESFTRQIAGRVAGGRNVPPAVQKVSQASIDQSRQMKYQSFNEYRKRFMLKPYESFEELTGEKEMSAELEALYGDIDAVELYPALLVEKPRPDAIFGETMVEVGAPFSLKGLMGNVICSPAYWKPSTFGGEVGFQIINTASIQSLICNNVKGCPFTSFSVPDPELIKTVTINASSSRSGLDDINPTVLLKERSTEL

[16] = biological target: T3, Prostaglandin G/H synthase 1 (Ovis aries, UniProt P05979); assay: Inhibition of ram seminal vesicle COX-1 assessed as conversion of arachidonic acid to PGH2; summary of the method: as §2
T3 sequence (P05979 whole entry): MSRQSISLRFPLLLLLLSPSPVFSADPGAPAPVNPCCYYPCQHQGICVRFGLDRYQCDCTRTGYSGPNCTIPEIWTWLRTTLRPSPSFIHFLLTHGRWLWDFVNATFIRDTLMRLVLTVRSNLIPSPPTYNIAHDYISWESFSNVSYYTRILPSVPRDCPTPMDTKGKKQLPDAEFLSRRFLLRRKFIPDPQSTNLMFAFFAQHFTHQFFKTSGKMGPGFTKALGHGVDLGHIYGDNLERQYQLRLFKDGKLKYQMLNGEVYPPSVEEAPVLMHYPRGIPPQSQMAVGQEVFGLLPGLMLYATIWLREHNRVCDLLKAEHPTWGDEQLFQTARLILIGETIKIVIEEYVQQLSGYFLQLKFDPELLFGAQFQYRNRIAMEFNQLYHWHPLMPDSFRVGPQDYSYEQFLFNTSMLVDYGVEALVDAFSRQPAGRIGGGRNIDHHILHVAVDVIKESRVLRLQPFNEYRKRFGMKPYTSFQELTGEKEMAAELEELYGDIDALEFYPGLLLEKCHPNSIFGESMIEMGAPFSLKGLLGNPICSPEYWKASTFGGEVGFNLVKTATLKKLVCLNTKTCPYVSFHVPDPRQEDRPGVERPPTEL

HCA-7 [17] = assay: Cytotoxicity against human HCA-7 cells expressing COX-2, 5-LOX, CD44v6 assessed as growth inhibition after 24 hrs by MTT assay; format: functional, cell-based
Summary of the method: (§3)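 HCA7 and HIEC6 cells were exposed to a range of test concentrations for 24 h. Cytotoxicity was read by MTT assay and expressed as percent growth inhibition, with untreated cells set to 0% inhibition.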

HT-29 [18] = assay: Downregulation of hyaluronan-induced CD44v6 m-RNA expression in human HT-29 cells transfected with Has2cDNA and CD44v6shRNA at 5 uM after 24 hrs by qRT-PCR analysis; format: functional, cell-based
Summary of the method: (§4)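 HT29 cells were transiently transfected with Has2 cDNA alone, or with Has2 cDNA followed by CD44v6 shRNA. They were grown 72 h, then treated for 24 h. CD44v6 mRNA was quantified by qRT-PCR in three independent experiments, each with triplicate samples.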

HT-29 [19] = assay: Downregulation of hyaluronan-induced CD44v6 m-RNA expression in human HT-29 cells transfected with Has2cDNA at 5 uM after 24 hrs by qRT-PCR analysis; format: functional, cell-based; summary of the method: as §4
[20] = Cytotoxicity against COX-2, LOX, CD44v6-deficient HIEC6 cells assessed as growth inhibition after 24 hrs by MTT assay; format: cell-based; conditions: human, hiec6, 24 h; summary of the method: as §3
HCA-7 [21] = assay: Inhibition of hyaluronan-induced CD44v6 in human HCA-7 cells transfected with Has2cDNA assessed as downregulation of 5-LOX protein expression at 50 uM after 24 hrs by Western blotting analysis; format: cell-based; summary of the method: as §1
HCA-7 [22] = assay: Inhibition of hyaluronan-induced CD44v6 in human HCA-7 cells transfected with Has2cDNA assessed as downregulation of COX-2 protein expression at 50 uM after 24 hrs by Western blotting analysis; format: cell-based; summary of the method: as §1
HCA-7 [23] = assay: Inhibition of hyaluronan-induced CD44v6 in human HCA-7 cells transfected with Has2cDNA assessed as downregulation of COX-1 protein expression at 50 uM after 24 hrs by Western blotting analysis; format: cell-based; summary of the method: as §1

SMILES: Cc1ccc(-c2cc(C(F)(F)F)nn2-c2ccc(S(N)(=O)=O)cc2)cc1 [CELECOXIB]
Activity (HCA-7 [1]): Active
Activity (HCA-7 [2]): Active
Activity (HCA-7 [3]): Active
IC50 [4]: 1.3 µM
IC50 [5]: 0.75 µM
IC50 (HT-29 [6]): 0.7 µM
IC50 (SW480): 6.9 µM
IC50 [7]: 4.9 µM
IC50 [8]: 13.4 µM
IC50 (HT-29 [9]): 5.7 µM

IC50 [14]: 5.55 µM
IC50 [15]: 8.8 µM
IC50 [16]: > 300 µM
SMILES: CC(C)(C)c1cc(/C=N/NC(=O)c2cccnc2)c(O)c(C(C)(C)C)c1
Ratio IC50 [10]: 7.2
Ratio IC50 [11]: 14
Ratio IC50 (HT-29 [12]): 12
Activity (HCA-7 [1]): Active
Activity (HCA-7 [2]): Active
Activity (HCA-7 [3]): Active
Activity [13]: Active
IC50 [4]: 1.9 µM
IC50 [5]: 0.26 µM
IC50 (HT-29 [6]): 0.35 µM
IC50 (SW480): 37 µM
IC50 [7]: 3.5 µM
IC50 [8]: 13.8 µM
IC50 (HT-29 [9]): 4.3 µM

IC50 [14]: 5.88 µM
IC50 [15]: 6.49 µM
IC50 [16]: 25.5 µM
SMILES: CC(C)(C)c1cc(/C=N/NC(=O)c2ccccc2)c(O)c(C(C)(C)C)c1
Ratio IC50 [10]: 6.1
Ratio IC50 [11]: 7.7
Ratio IC50 (HT-29 [12]): 6.7
Activity (HCA-7 [1]): Active
Activity (HCA-7 [2]): Active
Activity (HCA-7 [3]): Active
Activity [13]: Active
IC50 [4]: 1.8 µM
IC50 [5]: 0.56 µM
IC50 (HT-29 [6]): 0.85 µM
IC50 (SW480): 35.7 µM
IC50 [7]: 4.3 µM
IC50 [8]: 11.9 µM
IC50 (HT-29 [9]): 5.7 µM

SMILES: CC(C)(C)c1cc(C=O)c(O)c(C(C)(C)C)c1
growth inhibition (GI) (HCA-7 [17]): Active

IC50 [14]: 6.25 µM
IC50 [15]: 7.11 µM
IC50 [16]: > 300 µM
SMILES: CC(C)(C)c1cc(/C=N/NC(=O)c2ccncc2)c(O)c(C(C)(C)C)c1
Ratio IC50 [10]: 6.1
Ratio IC50 [11]: 8.4
Ratio IC50 (HT-29 [12]): 8
Activity (HCA-7 [1]): Active
Activity (HCA-7 [2]): Active
Activity (HCA-7 [3]): Active
Activity [13]: Active
IC50 [4]: 3 µM
IC50 [5]: 0.76 µM
IC50 (HT-29 [6]): 0.71 µM
IC50 (SW480): 33.7 µM
IC50 [7]: 6.4 µM
IC50 [8]: 18.2 µM
IC50 (HT-29 [9]): 5.8 µM

SMILES: NNC(=O)c1ccccc1O
growth inhibition (GI) (HCA-7 [17]): Active

IC50 [14]: 8 µM
IC50 [15]: 5.13 µM
IC50 [16]: 44.6 µM
SMILES: CC(C)(C)c1cc(/C=N/NC(=O)c2ccccc2O)c(O)c(C(C)(C)C)c1
Ratio IC50 [10]: 37.3
Ratio IC50 [11]: 21
Ratio IC50 (HT-29 [12]): 20
Activity (HCA-7 [1]): Active
Activity (HCA-7 [2]): Active
Activity (HCA-7 [3]): Active
Activity (HT-29 [18]): Active
Activity (HT-29 [19]): Active
Activity [13]: Active
Activity [20]: Non-toxic
growth inhibition (GI) (HCA-7 [17]): Active
IC50 [4]: 0.15 µM
IC50 [5]: 0.078 µM
IC50 (HT-29 [6]): 0.09 µM
IC50 (SW480): 15.5 µM
IC50 [7]: 1.6 µM
IC50 [8]: 5.6 µM
IC50 (HT-29 [9]): 1.8 µM

IC50 [16]: 0.8 µM
SMILES: CC1(C)Cc2c(-c3ccccc3)c(-c3ccc(Cl)cc3)c(CC(=O)O)n2C1 [LICOFELONE]
Activity (HCA-7 [21]): Active
Activity (HCA-7 [22]): Active
Activity (HCA-7 [23]): Active
IC50 [4]: 23 µM
IC50 [5]: 18.5 µM
IC50 (HT-29 [6]): 21.1 µM
IC50 (SW480): 68 µM
IC50 [7]: 60.9 µM
IC50 [8]: 70.6 µM
IC50 (HT-29 [9]): 67 µM
